Assay outcomes: PubChem BioAssay, several laboratories
GC-A act: GC-A (human) enzyme activation. hit rate 0.14% among 370,000. activation, % at 10 µM. HEK293 GC-A cells, cGMP TR-FRET, EC30 ANP; 0% at EC30 ANP, 100% saturating ANP. P16066; in the data active = activation above about 40%
GC-B act: GC-B (human) receptor activation; P20594; hit rate 0.11% among 370,000; AID 1920062; activation, % at 10 µM; HEK293-GC-B cells, CNP EC30, cGMP TR-FRET; 0% at EC30 CNP, 100% saturating CNP;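 active = activation at 10 µM reaching about 35% in either raw or pattern-adjusted values, limit read from the data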
Target sequence (P20594 whole entry, looked up): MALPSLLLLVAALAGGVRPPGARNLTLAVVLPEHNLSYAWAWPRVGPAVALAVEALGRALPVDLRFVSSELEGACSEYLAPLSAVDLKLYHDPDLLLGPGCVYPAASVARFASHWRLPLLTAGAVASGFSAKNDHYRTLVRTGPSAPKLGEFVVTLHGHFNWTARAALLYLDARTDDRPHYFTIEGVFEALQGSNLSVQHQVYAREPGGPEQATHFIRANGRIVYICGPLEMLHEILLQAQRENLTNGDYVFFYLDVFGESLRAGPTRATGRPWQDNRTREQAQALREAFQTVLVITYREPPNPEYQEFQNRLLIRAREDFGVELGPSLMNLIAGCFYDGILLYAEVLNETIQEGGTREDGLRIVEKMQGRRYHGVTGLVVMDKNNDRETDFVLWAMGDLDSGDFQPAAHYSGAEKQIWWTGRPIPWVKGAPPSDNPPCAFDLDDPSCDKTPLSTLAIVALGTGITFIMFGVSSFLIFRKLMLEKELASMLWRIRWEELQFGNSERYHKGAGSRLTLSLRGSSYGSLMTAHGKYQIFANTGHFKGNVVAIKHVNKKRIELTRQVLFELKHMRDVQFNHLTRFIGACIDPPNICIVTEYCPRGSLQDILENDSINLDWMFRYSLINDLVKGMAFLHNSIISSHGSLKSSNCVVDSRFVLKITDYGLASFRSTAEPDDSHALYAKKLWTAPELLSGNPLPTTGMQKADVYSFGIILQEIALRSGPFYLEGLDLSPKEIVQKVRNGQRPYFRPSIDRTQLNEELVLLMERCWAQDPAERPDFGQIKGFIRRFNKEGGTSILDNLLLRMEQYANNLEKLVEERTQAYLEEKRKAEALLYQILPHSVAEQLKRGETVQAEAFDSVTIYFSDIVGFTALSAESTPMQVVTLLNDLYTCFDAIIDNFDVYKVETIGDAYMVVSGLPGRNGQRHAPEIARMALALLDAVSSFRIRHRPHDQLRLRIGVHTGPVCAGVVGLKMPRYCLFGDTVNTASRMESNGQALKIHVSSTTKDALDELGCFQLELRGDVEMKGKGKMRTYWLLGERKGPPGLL
SKN-1 inh: blocks SKN-1 activity in C. elegans; inhibition, % at 21.8 µM; AID 624304; hit rate 0.49% among 360,000; C. elegans VP596 Pgst-4::GFP/RFP ratio, acrylamide-induced, 24 h;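 active = interference check ratio from 0.5 to 1.5 plus GFP to RFP signal ratio inhibition reaching or exceeding a fixed threshold, cut at about 30% in these data, passing the limit was not always enough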
Tb MetRS inh: Trypanosoma brucei MetRS inhibition; purified T. brucei MetRS, ATP depletion, Kinase-Glo luminescence; AID 624268; inhibition, % at 11.9 µM; hit rate 0.4% among 360,000;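 active = inhibition above a per-plate cutoff of the control wells' mean inhibition plus 3 SD, cut at about 5.5% in these data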
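technique = Kinase-Glo luminescence, ATP depletion format | system = purified MetRS (methionyl-tRNA synthetase) enzyme from Trypanosoma brucei | timing = 15 min preincubation, 2 h reaction, all 25 °C | evaluation = percent inhibition versus plate control medians | dosing = single dose, 11.9 µM final nominal, 0.9% final DMSO | also added = substrates ATP, L-methionine and bulk Escherichia coli tRNA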
A1 inh: inhibitors of the anti-apoptotic protein A1, read as caspase activation; MEF A1-2A-BIM cells, Caspase-Glo 3/7 luminescence, 3 h; percent of clofoctol response, vehicle zero; caspase activation, % (no concentration beside the values); hit rate 0.066% among 330,000;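 active = over half of replicate activation scores above 10%, or exactly half above 10 with the replicate mean above 10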
MT1-MMP act inh: inhibitors of human MT1-MMP activation; P50281; HT1080 RFP-PRO-GFP cells, GFP/RFP ratio fluorescence, overnight; percent of plate control window, DMSO zero; GFP/RFP ratio change, % at 20 µM; hit rate 0.061% among 360,000;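 active = GFP/RFP ratio change of at least 30% with cell ATP level not reduced by more than half and red fluorescence within 50% of control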
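Compound: 20 µM single dose, 1% DMSO / System: HT1080 RFP-PRO-GFP cells / Controls: DMSO and RFP-L50D-GFP cell wells / Read-out basis: GFP/RFP fluorescence ratio / Schedule: overnight compound exposure at 37 °C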
Hits are given with their value; 0 = inactive; ? = inconclusive; - = no result shown. The list is not random: actives were taken first. Their share in the collection is about 1.1%.

SMILES	GC-A act	GC-B act	SKN-1 inh	Tb MetRS inh	A1 inh	MT1-MMP act inh
CC(C)CC(O)(CC(C)C)c1cn(C(=O)N(c2ccccc2)c2ccccc2)nn1	0	0	-	-	-	-
Cc1cc(N2CCOCC2)nc2ccc(NC(=O)C3CCC(C)CC3)cc12 (stereo not drawn)	0	0	35	0	0	0
COc1cc(Cl)ccc1OCc1cc(C(=O)N[C@H]2CCCCNC2=O)no1	59.9	0	0	0	0	0
CC1=NN(c2ccccc2)C(=O)/C1=C\C=C1\N(C)c2ccccc2C1(C)C	0	0	38	0	0	0
Clc1ccc(N/N=C/c2cccnc2)cc1	0	0	0	0	0	0
COc1c(C(=O)Nc2nccs2)ccc2ccccc12	0	0	55	0	0	0
CC1CCC(C(C)C)C(OC(=O)C[n+]2cccc(C(N)=O)c2)C1 (stereo not drawn)	0	0	37.9	0	?	0
COc1cc(C2NCC(c3ccc(Cl)cc3Cl)c3c2[nH]c2ccccc32)cc(OC)c1OC (stereo not drawn)	85.6	0	0	0	0	0
O=C(Cn1nc(-c2ccccc2)c2ccccc21)Oc1ccccc1	0	0	-	-	-	-
CCOC(=O)[C@]12CCCCC/C=C\1N(Cc1ccc(OC)cc1)C(=O)[C@H]2CC(=O)N1CCCCC1	0	0	-	-	-	-
CCOC(=O)c1ccc(NC(=O)c2c(N)n(C)c(=O)n(C)c2=O)cc1	0	0	0	0	0	0
C=CCN1C(=O)CS/C1=C(\C#N)S(=O)(=O)c1ccc(C)cc1	0	0	33.8	0	0	0
CCOC(=O)C(C)On1c(-c2ccc(Cl)cc2)nc2ccc([N+](=O)[O-])cc21 (stereo not drawn)	0	0	41	0	0	0
O=C1NN(c2ccccc2)C(=O)/C1=C\c1cccc(OC(=O)c2cccs2)c1	40.7	0	0	0	0	0
Cc1cc(C)c2cc(C#N)c(N3CCCC3)nc2c1	0	0	48	0	0	0
O=C(O)c1cccc2c1-c1ccc(Cl)cc1C2=O	0	0	0	0	-	0
COC(=O)c1oc2ccc(Cl)cc2c1-n1cccc1	0	0	37	0	0	0
COc1ccc(-c2nc3ncccn3c2Nc2ccc3c(c2)OCCO3)cc1	46	43	0	0	-	0
CN(CC#Cc1ccccc1)C(N)=NC(=O)/C=C/c1cccc(C(F)(F)F)c1	0	0	-	-	-	-
O=C(Nc1ccc([N+](=O)[O-])cc1)c1ccccc1	0	0	37	0	0	0
CN(C(=O)CCn1nnc(-c2cccs2)n1)C1CCCCC1	0	0	-	-	-	-
N/C(=N\OC(=O)COc1ccc2ccccc2c1)c1cccnc1	0	0	42	0	0	0
O=C(Cc1cccs1)N/N=C\c1ccccc1	0	0	-	-	-	-
O=C1CCC[C@H]2C[C@H](NCc3ccc(Cl)cc3)CC[C@]23CCCN13	0	0	-	-	-	-
COc1ccc(CC(=O)Nc2sc3c(c2C#N)CC(C)(C)NC3(C)C)cc1OC	0	37	0	0	0	0
SMILES	GC-A act	GC-B act	SKN-1 inh	Tb MetRS inh	A1 inh	MT1-MMP act inh
COc1ccc(C=Nn2c(-c3ccccc3F)n[nH]c2=S)cc1OCc1ccccc1	0	0	-	-	-	-
Cc1ccc(NC(=S)NNC(=O)CSc2nnc(-c3ccc(C)cc3)n2C2CCCCC2)cc1	0	0	-	-	-	-
Cc1ccccc1CS(=O)(=O)Cc1ccc(C(=O)Nc2c(C)cccc2C)o1	0	0	-	-	-	-
C=CC[N+]1(CC=C)CCOCC1	0	0	0	0	8.6	0
CN(c1ccccc1)c1nc2ccsc2c(=O)s1	0	0	43	0	0	0
CCn1c(SCC(=O)NN=Cc2c(C)nn(-c3ccccc3)c2C)nnc1-c1ccc(OC)c(OC)c1	0	0	-	-	-	-
CCCCC1CCC(C(=O)N(CC(C)C)c2c(N)n(Cc3ccccc3)c(=O)[nH]c2=O)CC1 (stereo not drawn)	0	0	-	-	29	-
COc1ccc(C2C(C(=O)Nc3ccc(Cl)c(Cl)c3)CCC(=O)N2c2ccc(OC)cc2)cc1 (stereo not drawn)	0	0	-	-	-	-
CC(=O)Nc1ccc(/C=C/COC(C)=O)cc1C	0	0	-	-	-	-
N#C/C(=C\c1ccco1)c1nc2ccccc2s1	0	0	88	0	0	0
O=C(O)COn1c(-c2ccc(Cl)cc2)nc2ccc(Cl)cc21	0	0	0	0	0	0
CN1C(=O)/C(=C\c2ccccc2OCc2ccccc2)SC1=S	0	0	0	0	0	0
Fc1ccc(-c2n[nH]c(=S)n2N=Cc2ccc(-c3ccccc3)cc2)cc1	0	0	-	-	-	-
Cc1cc(OCc2nc3ccccc3s2)ccc1N	0	0	0	0	0	0
c1ccc(-c2cc3c(N4CCN(c5ccccc5)CC4)ncnc3s2)cc1	0	0	0	0	0	0
CN(C)c1ccc(/C=N/NC(=O)CN(c2ccccc2Cl)S(C)(=O)=O)cc1Br	0	0	36	0	0	0
CN(C)c1ccc(/C=C(\C#N)C(=O)NCc2ccco2)cc1	-	-	-	-	0	-
N#C/C(=C/c1ccc(-c2cc(C(=O)O)cc(C(=O)O)c2)o1)c1nc2ccccc2s1	-	-	-	-	0	-
CN(C)c1ccc(C=c2c3ccccc3n3c2cc(-c2ccc(Cl)cc2)[n+]3C)cc1	0	0	0	0	-	0
O=c1[nH]c(SCc2ccccc2Cl)nc2[nH]ncc12	0	0	0	0	0	0
O=C1c2ccccc2C(=O)N1CCc1nc(-c2ccc(Cl)cc2)no1	0	0	47.8	0	0	0
CCC1CCCCN1S(=O)(=O)c1ccc(NC(=O)c2nc(S(C)(=O)=O)ncc2Cl)cc1 (stereo not drawn)	42	0	0	0	11	0
O=C(Oc1ccc(OC(=O)c2ccco2)c(S(=O)(=O)c2ccc(Br)cc2)c1)c1ccco1	-	-	36	0	0	0
Cc1cc2cc(CNC(=O)CCC(=O)O)ccc2n1C	0	0	38.5	0	0	0
COC(=O)c1cc(NC(=O)NC2CCCCN(Cc3cccc(Cl)c3)C2=O)cc(C(=O)OC)c1 (stereo not drawn)	0	0	-	-	-	-
SMILES	GC-A act	GC-B act	SKN-1 inh	Tb MetRS inh	A1 inh	MT1-MMP act inh
CC1CCC(C(C)C)C(OC(=O)COC(=O)c2ccc(N)cc2)C1 (stereo not drawn)	0	0	0	0	0	0
CC(C)(C)c1nnc(NC(=O)CCC2CCCCC2)s1	0	0	0	0	-	0
O=c1n(Cc2ccccc2Cl)c2sc3c(c2c2ncnn12)CCCC3	0	38.7	0	0	-	0
O=C(NCCc1ccc(Cl)cc1)Nc1cccc(Cl)c1	0	0	0	7.0	0	0
CCCS(=O)(=O)c1c(S(=O)(=O)CCC)c2ccc(C(N)=O)cn2c1C(=O)c1ccc(OC)cc1	0	56	0	0	0	0
O=[N+]([O-])c1cc(CN2CCCC2)ccc1Sc1ccc(Cl)cc1	0	0	52	0	0	0
Cc1cccc2sc(NC(=O)CN(C)S(=O)(=O)c3ccc(Br)s3)nc12	0	0	0	0	0	0
COc1cccc(-c2nc(-c3ccc(Br)o3)no2)c1	0	0	0	0	0	0
C#CCOCCOCCOCCNc1nc(N2CCN(C(=O)[C@H]([C@@H](C)O)n3cc(CCCCN)nn3)CC2)nc(N2CCN(C(=O)[C@H](C)n3cc(CCC(=O)O)nn3)CC2)n1	0	0	0	0	-	0
